# Screening data from PubChem.
# HUVEC prolif 384: human endothelial cell proliferation inhibition. HUVEC proliferation, CellTiter-Glo luminescence, 72 h; active compounds read low. viability, % at 10 µM (by protocol). 1.1% of 86,000 active. AID 648;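 active = viability at or below 30%; inactive = viability above 30%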
# PTEN del growth: PTEN-deleted cell growth suppression. viability, % at 10 µM. AID 827. HCT116 PTEN-null viability, CellTiter-Glo, 60 h; active compounds read low. 1.2% of 140,000 active;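 active = viability at or below a set limit, 4 SD under the median of all tested compounds, cut at about 3.7% in these data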;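 also: PTEN knockout HCT116 line with beta catenin targeted HCT116 as companion control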
# HCT116 bCat-KO: beta-catenin-lacking colon tumor cell growth suppression | HCT116 beta-catenin knockout viability, CellTiter-Glo, 60 h; active compounds read low | viability, % at 10 µM | 1.5% of 140,000 active | AID 818;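 active = viability at or under a set limit, the compound median less 4 SD, cut at about 6% in these data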
# H69AR inhibit: growth inhibitors of human H69AR lung tumor cells; H69AR lung tumor viability, ATP luminescence, 72 h; active compounds read low; viability, % at 10 µM; 6% of 85,000 active;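 active = viability at or below 40%; inactive = viability above 40%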;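 also: multidrug resistant small cell line overexpressing MRP-1 efflux transporter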
# Fibroblast inh: blocks proliferation of human lung fibroblasts | 1.1% of 85,000 active | viability, % at 10 µM | LL 47 human lung fibroblast viability, ATP luminescence; active compounds read low;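 active = viability at or below 50% in the single dose screen; inactive = viability above 50%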;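 also: compound exposure lasted 72 h before the ATP readout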
#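 Signal: luminescent ATP detection, CellTiter-Glo; assay system: LL 47 human lung fibroblasts; input: 1,150 cells/well; incubation: overnight cell rest, 72 h compound treatment at 37 °C; measure: % viability versus median cells-only luminescence; medium: IMEM growth medium with 15% fetal bovine serum; dosing: compound addition at 0.1% DMSO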
# Numbers stand for hits; . = inactive; / = no result shown. Shown is part of a subset that was picked to be rich in hits.
SMILES,HUVEC prolif 384,PTEN del growth,HCT116 bCat-KO,H69AR inhibit,Fibroblast inh
Cc1c(C(=O)Nc2ccncc2)sc2nc(-c3ccc(F)cc3)cn12,29,.,.,17,.
COc1ccc(C2CC(c3c(-c4ccccc4)c4cc(Cl)ccc4[nH]c3=O)=NN2S(C)(=O)=O)cc1 (stereo unspecified),.,.,.,14.0,.
CCOC(=O)c1cccc(NC(=O)c2cncc(Br)c2)c1,/,.,.,/,/
OCCCCNCc1ccc(OCc2ccc(Cl)cc2Cl)cc1,/,1.6,1.8,/,/
CCCN1C(=O)SC(CC(=O)Nc2ccccc2C)C1=O (stereo unspecified),.,.,.,30,.
Cc1cc(NCCCN2CCOCC2)n2ncc(-c3ccccc3)c2n1,.,.,.,26,.
COc1ccc2[nH]c3nc(SCC(=O)Nc4ccc5c(c4)OCO5)nnc3c2c1,/,.,.,/,/
